According to ChEMBL document CHEMBL1127024, “Synthetic and computer-assisted analysis of the structural requirements for selective, high-affinity ligand binding to diazepam-insensitive benzodiazepine receptors” (J Med Chem, 1993):

Legend:
Type in all cases: protein-complex assay
[1] = biological target: GABA-A receptor; anion channel; test: Binding affinity for Diazepam insensitive (DI) isoform of the benzodiazepine (Bz) binding site on GABAA receptors
In short: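 Adult male Sprague-Dawley rat cerebellar membranes (~100 µg; homogenised in 50 mM Tris-citrate pH 7.8, washed by repeated 20000g spins at 4 °C). Incubated 60 min at 0-4 °C, GF/B filtration, scintillation counting. Duplicate assays; Ki.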

[2] = biological target: GABA-A receptor; anion channel; test: Binding affinity for Diazepam sensitive (DS) isoform of the benzodiazepine (Bz) binding site on GABAA receptors
[3] = biological target: GABA-A receptor; anion channel (Rattus norvegicus) (UniProt O09028+P15431+P18506+P18508+P19969+P20236+P23574+P23576+P28471+P28473+P30191+P62813+P63079+P63138+Q91ZM7+Q9ES14); test: Ratio of binding affinity against DI Bz receptor to that of DS Bz receptor

Row | Structure (SMILES) | Ki [1] [µM] | Ki [2] [µM] | Ratio [3]
1 | C=CCN1Cc2c(C(=O)OCC)ncn2-c2ccccc2C1=O | 1.13 | 0.0392 | 29
2 | CCOC(=O)c1ncn2c1CN(Cc1ccccc1)C(=O)c1ccccc1-2 | 0.112 | 0.0015 | 75
3 | COC(=O)c1ncn2c1CN(C)C(=O)c1ccccc1-2 | 1.41 |  | 224
4 | O=C(OCC1CC1)c1ncn2c1C1CCN1C(=O)c1c(Cl)cccc1-2 (centres undefined) | 0.055 | 0.0001 | 554
5 | CN1Cc2c(C(=O)OCC(C)(C)C)ncn2-c2ccc(Cl)cc2C1=O |  |  | 0.67
6 | CCCOC(=O)c1ncn2c1CN(C)C(=O)c1sccc1-2 |  |  | 27
7 | CCc1cccc2c1C(=O)N1CCCC1c1c(C(=O)OC(C)(C)C)ncn1-2 (centres undefined) | 0.164 | 0.001 | 164
8 | CCOC(=O)c1ncn2c1CN(C)C(=O)c1ccccc1-2 |  |  | 165
9 | COc1cccc2c1C(=O)N1CCCC1c1c(C(=O)OC(C)(C)C)ncn1-2 (centres undefined) | 0.259 | 0.0051 | 51
10 | CC(C)OC(=O)c1ncn2c1CN(C)C(=O)c1cc(Cl)ccc1-2 |  |  | 0.8
11 | CN1Cc2c(C(=O)OC(C)(C)C)ncn2-c2ccccc2C1=O |  |  | 19.2
12 | CCOC(=O)c1ncn2c1C1CCCN1C(=O)c1cc(Cl)ccc1-2 (centres undefined) |  |  | 0.7
13 | CCOC(=O)c1ncn2c1C1CCCN1C(=O)c1c(Cl)cccc1-2 (centres undefined) | 0.0688 | 0.0002 | 344
14 | CCOC(=O)c1ncn2c1[C@@H]1CCCN1C(=O)c1ccccc1-2 |  |  | 50
15 | CC(C)(C)OC(=O)c1ncn2c1C1CCN1C(=O)c1c(Cl)cccc1-2 (centres undefined) |  | 0.0011 | 14
16 | Cc1nnc2n1-c1ccc(Cl)cc1C(c1ccccc1Cl)=NC2 [TRIAZOLAM] | 2.09 | 0.0008 | 2610
17 | CCOC(=O)c1ncn2c1CN(Cc1ccccc1)C(=O)c1c(Cl)cccc1-2 | 0.0202 | 0.0004 | 51
18 | CCCOC(=O)c1ncn2c1CN(C)C(=O)c1cc(Cl)ccc1-2 |  |  | 1.3
19 | Cc1nnc(-c2ncn3c2CN(Cc2ccccc2)C(=O)c2ccccc2-3)o1 | > 10 | 1.21 | 
20 | CCOC(=O)c1ncn2c1C1CCN1C(=O)c1c(Cl)cccc1-2 (centres undefined) | 0.034 | 0.0002 | 170
21 | CC(C)(C)OC(=O)c1ncn2c1C1CCN1C(=O)c1cc(F)ccc1-2 (centres undefined) | 0.0169 | 0.0018 | 9
22 | Cc1noc(-c2ncn3c2CN(Cc2ccccc2)C(=O)c2ccccc2-3)n1 | > 10 | 0.907 | 

Row | Structure (SMILES) | Ki [1] [µM] | Ki [2] [µM] | Ratio [3]
23 | CN1Cc2c(C(=O)OCCC(C)(C)C)ncn2-c2ccc(Cl)cc2C1=O | > 1 |  | 
24 | Cc1noc(-c2ncn3c2CN(Cc2ccccc2)C(=O)c2cc(Cl)ccc2-3)n1 | 0.115 | 0.0884 | 1.3
25 | CC(C)(C)OC(=O)c1ncn2c1C1CCCN1C(=O)c1cc(Cl)ccc1-2 (centres undefined) | 0.0268 | 0.0652 | 0.4
26 | O=C(OC1CCCCC1)c1ncn2c1C1CCCN1C(=O)c1cc(Cl)ccc1-2 (centres undefined) | 0.165 | 0.391 | 0.42
27 | CCOC(=O)c1ncn2c1CN(C)C(=O)c1cccc(Cl)c1-2 | > 10 | > 1 | 
28 | CCCOC(=O)c1ncn2c1CN=C(c1ccccc1Cl)c1cc(Cl)ccc1-2 | 1.02 | 0.0019 | 539
29 | CCC(CC)OC(=O)c1ncn2c1CN(C)C(=O)c1cc(Cl)ccc1-2 |  |  | 4.6
30 | O=C(OCC1CC1)c1ncn2c1C1CCCN1C(=O)c1cc(Cl)ccc1-2 (centres undefined) | 0.081 | 0.378 | 0.22
31 | CC(C)(C)OC(=O)c1ncn2c1C1CCCN1C(=O)c1c(Br)cccc1-2 (centres undefined) | 0.01 | 0.0005 | 20
32 | CN1Cc2c(C(=O)OC(C)(C)C)ncn2-c2ccsc2C1=O |  |  | 13
33 | Cc1noc(-c2ncn3c2CN(Cc2ccccc2)C(=O)c2c(Cl)cccc2-3)n1 |  | 0.0075 | 101
34 | CCOC(=O)c1ncn2c1CN(C)C(=O)c1c(F)cccc1-2 | 0.102 | 0.0008 | 128
35 | CCOC(=O)c1ncn2c1CN(C)C(=O)c1ccc(Cl)cc1-2 | > 10 | > 1 | 
36 | CCOC(=O)c1ncn2c1CN(Cc1ccccc1)C(=O)c1cc(Cl)ccc1-2 | 0.0109 | 0.0137 | 0.8
37 | CCOC(=O)c1ncn2c1[C@H]1CCCN1C(=O)c1ccccc1-2 | > 1 | > 0.1 | 
38 | CCOC(=O)c1ncn2c1CN(C)C(=O)c1c(Cl)cccc1-2 [SARMAZENIL] | 0.02 | 0.0002 | 100
39 | CN1Cc2c(C(=O)OC(C)(C)C)ncn2-c2ccc(Cl)cc2C1=O |  |  | 0.4
40 | COC(=O)c1ncn2c1CN(C)C(=O)c1sccc1-2 |  |  | 58
41 | CN1Cc2c(C(=O)OCC3CC3)ncn2-c2ccc(Cl)cc2C1=O |  |  | 4.1
42 | COC(=O)c1ncn2c1CN(C)C(=O)c1cc(F)ccc1-2 [FLUMAZENIL METHYLESTER] | 0.239 | 0.0031 | 77
43 | CCCOC(=O)c1nc(C)n2c1CN=C(c1ccccc1Cl)c1cc(Cl)ccc1-2 |  | 0.0022 | 
44 | CC(C)(C)OC(=O)c1ncn2c1C1CCCN1C(=O)c1c-2ccc(F)c1Cl (centres undefined) | 0.0236 | 0.001 | 24
